The results in this text go back to ChEMBL document CHEMBL4428055 (J Med Chem, 2016).

SMILES strings stand for the structures. Activity calls are given as the source filed them. No cut-off for these calls is given here.

Assay [1] concerns the target T1, Aldo-keto reductase family 1 member C2 (Homo sapiens, UniProt P52895).
T1 sequence (P52895 whole entry): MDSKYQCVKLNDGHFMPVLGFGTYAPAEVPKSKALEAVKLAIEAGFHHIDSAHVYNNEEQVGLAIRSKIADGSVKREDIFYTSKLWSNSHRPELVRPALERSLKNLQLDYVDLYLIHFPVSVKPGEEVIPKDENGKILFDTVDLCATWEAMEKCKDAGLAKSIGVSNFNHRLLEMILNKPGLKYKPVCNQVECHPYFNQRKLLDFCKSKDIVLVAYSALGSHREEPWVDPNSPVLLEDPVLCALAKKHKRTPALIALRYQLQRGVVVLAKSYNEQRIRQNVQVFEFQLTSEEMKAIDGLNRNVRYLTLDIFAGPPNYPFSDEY
The assay is described as follows: Inhibition of human recombinant AKR1C2 using S-tetralol as substrate assessed as reduction in NADP+-dependent S-tetralol oxidation preincubated for 10 mins followed by protein addition by fluorometric assay.

The target of assay [2] is T2, Aldo-keto reductase family 1 member C3 (Homo sapiens, UniProt P42330).
T2 sequence (P42330 whole entry): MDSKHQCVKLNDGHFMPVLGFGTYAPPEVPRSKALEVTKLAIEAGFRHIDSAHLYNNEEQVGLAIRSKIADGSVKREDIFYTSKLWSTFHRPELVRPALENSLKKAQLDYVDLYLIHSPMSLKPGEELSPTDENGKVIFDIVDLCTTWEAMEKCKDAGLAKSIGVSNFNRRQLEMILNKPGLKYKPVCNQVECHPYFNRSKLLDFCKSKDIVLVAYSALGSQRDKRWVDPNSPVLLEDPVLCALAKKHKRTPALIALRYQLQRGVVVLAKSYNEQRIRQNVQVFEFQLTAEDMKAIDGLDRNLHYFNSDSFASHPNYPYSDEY
Kind of assay: Inhibition of human recombinant AKR1C3 using S-tetralol as substrate assessed as reduction in NADP+-dependent S-tetralol oxidation preincubated for 10 mins followed by protein addition by fluorometric assay.

The target in assay [3] is T3, Prostaglandin G/H synthase 2 (Homo sapiens, UniProt P35354).
T3 sequence (P35354 whole entry): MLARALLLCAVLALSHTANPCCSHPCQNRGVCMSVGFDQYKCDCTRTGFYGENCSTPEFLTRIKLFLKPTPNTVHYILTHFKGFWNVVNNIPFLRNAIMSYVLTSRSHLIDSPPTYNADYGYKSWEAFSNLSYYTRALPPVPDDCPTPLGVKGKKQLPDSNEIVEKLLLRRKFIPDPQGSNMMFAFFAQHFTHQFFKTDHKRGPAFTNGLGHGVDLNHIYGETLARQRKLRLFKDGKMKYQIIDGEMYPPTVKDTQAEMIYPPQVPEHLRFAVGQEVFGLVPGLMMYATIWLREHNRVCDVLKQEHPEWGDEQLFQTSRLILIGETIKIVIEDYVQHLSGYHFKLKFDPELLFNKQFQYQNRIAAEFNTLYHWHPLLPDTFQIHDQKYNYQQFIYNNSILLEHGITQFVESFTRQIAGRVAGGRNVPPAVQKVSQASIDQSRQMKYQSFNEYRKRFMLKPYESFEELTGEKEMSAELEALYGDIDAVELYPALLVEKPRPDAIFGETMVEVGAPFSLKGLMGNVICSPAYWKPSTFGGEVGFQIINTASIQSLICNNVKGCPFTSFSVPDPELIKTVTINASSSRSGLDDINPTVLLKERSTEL
The assay is described as follows: Inhibition of COX2 (unknown origin) using arachidonic acid as substrate assessed as […] by measuring TMPD oxidation preincubated for 5 mins followed by substrate/TMPD addition measured for 5 mins by colorimetric assay.

The target of assay [4] is T4, Prostaglandin G/H synthase 1 (Ovis aries) (UniProt P05979).
T4 sequence (whole entry): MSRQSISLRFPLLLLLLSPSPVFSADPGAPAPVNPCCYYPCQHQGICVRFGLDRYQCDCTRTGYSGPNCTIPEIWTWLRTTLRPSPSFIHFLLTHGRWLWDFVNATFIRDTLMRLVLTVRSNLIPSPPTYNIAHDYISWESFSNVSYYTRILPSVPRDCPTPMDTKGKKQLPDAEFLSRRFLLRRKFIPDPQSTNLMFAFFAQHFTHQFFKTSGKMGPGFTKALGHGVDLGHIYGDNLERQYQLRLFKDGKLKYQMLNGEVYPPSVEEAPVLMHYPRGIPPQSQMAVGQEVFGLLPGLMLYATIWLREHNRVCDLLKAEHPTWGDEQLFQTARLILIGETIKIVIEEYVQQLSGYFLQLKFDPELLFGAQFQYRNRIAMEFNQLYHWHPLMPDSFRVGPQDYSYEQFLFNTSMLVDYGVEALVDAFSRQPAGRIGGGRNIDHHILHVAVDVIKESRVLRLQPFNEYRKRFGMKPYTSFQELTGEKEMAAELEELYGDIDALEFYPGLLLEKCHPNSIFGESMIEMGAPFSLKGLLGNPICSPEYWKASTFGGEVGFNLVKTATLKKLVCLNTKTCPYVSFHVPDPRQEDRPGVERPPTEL
Conditions: 100 uM.

The target in assay [5] is T5, Androgen receptor (Homo sapiens) (UniProt P10275).
T5 sequence (whole entry): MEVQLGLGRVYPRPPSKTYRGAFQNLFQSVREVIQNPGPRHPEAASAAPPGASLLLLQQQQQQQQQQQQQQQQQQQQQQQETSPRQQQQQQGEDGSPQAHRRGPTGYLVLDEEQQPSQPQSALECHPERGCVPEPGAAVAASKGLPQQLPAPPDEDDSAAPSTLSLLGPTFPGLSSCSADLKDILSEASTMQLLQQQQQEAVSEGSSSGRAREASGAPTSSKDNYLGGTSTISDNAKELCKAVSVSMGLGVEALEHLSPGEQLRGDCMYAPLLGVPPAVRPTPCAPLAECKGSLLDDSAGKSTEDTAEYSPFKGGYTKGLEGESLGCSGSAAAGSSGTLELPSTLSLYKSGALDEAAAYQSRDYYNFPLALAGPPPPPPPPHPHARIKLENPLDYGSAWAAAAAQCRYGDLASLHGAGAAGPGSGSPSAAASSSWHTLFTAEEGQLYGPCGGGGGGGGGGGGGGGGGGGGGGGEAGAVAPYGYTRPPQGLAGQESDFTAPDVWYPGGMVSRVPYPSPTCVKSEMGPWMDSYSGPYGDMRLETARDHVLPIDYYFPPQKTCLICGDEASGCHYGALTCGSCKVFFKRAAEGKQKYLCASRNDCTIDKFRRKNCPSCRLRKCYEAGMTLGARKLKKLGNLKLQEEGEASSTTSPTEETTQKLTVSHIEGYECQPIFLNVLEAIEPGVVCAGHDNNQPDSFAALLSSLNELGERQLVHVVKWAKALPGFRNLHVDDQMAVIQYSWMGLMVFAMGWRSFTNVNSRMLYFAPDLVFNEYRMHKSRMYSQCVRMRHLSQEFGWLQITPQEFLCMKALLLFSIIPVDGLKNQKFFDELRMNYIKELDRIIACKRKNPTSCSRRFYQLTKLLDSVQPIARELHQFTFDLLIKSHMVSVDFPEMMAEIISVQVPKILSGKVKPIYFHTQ
Kind of assay: Effect on 5alpha-DHT-induced activation of AR (unknown origin) expressed in human HeLa13 cells at 10 uM incubated for 20 hrs by luciferase reporter gene assay. The assay is classed as cell-based. In a few lines: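 HeLa13 cells stably carrying AR and an androgen-response-element luciferase reporter were grown 48 h in phenol-red-free medium with 5% charcoal-stripped FBS. They were plated for 6–7 h, then given fresh medium with 5α-DHT (1 nM in methods; increasing concentrations also tested) plus inhibitor. Luciferase was read after 20 h, as fold induction over untreated cells.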
On the technique in general: A reporter such as luciferase makes a cellular process visible.

For assay [6], the target named is T6, Prostaglandin G/H synthase 1 (Ovis aries, UniProt P05979).
T6 sequence (P05979 whole entry): T4 sequence (whole entry)
Kind of assay: Inhibition of COX1 in ram seminal vesicles using arachidonic acid as substrate assessed as reduction in […] by measuring TMPD oxidation preincubated for 5 mins followed by substrate/TMPD addition measured for 5 mins by colorimetric assay.

Assay [7] concerns the target T7, Prostaglandin G/H synthase 2 (Homo sapiens) (UniProt P35354).
T7 sequence (whole entry): T3 sequence (P35354 whole entry)
The assay is described as follows: Inhibition of COX2 (unknown origin) using arachidonic acid as substrate assessed as reduction in […] by measuring TMPD oxidation at 10 uM preincubated for 5 mins followed by substrate/TMPD addition measured for 5 mins by colorimetric assay.

For `CSc1ccc2cc([C@H](C)C(=O)O)ccc2c1`, the values for the IC50 in assay [1] and in assay [2] were 1350 nM and 70 nM, respectively.

For `COc1ccc2cc([C@@H](C)C(=O)O)ccc2c1`, the IC50 (commonly the concentration needed to halve the response being measured) was 2750 nM in assay [1] and > 25000 nM in assay [3] (read-out: IC50). The inhibition – broadly, the share of the control response that was lost under treatment – in assay [4] was < 20%.

Turning to `CC[C@@H](C(=O)O)c1ccc2cc(OC)ccc2c1`, the IC50 result in assay [3] is on record as “Not Active”. Moreover, the result in assay [5] was inactive.

Take `CC[C@H](C(=O)O)c1ccc2cc(OC)ccc2c1`: the IC50 was 1720 nM in assay [1], 1930 nM in assay [6], “Not Active” in assay [3] and 120 nM in assay [2].

Turning to `CCC(C(=O)O)c1ccc2cc(OC)ccc2c1` (racemic), the IC50 was 7600 nM in assay [1] and 120 nM in assay [2]. For the same compound, the inhibition entry in assay [7] was “inactive”.

On to `CCc1ccc2cc(C(C)C(=O)O)ccc2c1` (racemic), for which the IC50 is 1900 nM in assay [1] and 120 nM in assay [2].

`CCC(C(=O)NS(C)(=O)=O)c1ccc2cc(OC)ccc2c1` (racemic): the figures for the IC50 in assay [1] and in assay [2] were 34000 nM and 6000 nM, respectively.

For the compound `CCOc1ccc2cc(C(C)C(=O)O)ccc2c1` (racemic), the IC50 was 2400 nM in assay [1] and 100 nM in assay [2].

As to `CSc1ccc2cc(C(C)C(=O)O)ccc2c1` (racemic), the IC50 in assay [1] worked out at 1500 nM; in assay [2], 60 nM.

Regarding `COc1ccc2cc([C@H](C)C(=O)O)ccc2c1` [NAPROXEN], in assay [3] (read-out: IC50), the IC50 was 900 nM.
